# Experimental data published in ChEMBL document CHEMBL1157044, “Synthesis, biological and medicinal significance of S-glycosido-thieno[2,3-d]-pyrimidines as new anti-inflammatory and analgesic agents” (Eur J Med Chem, 2010).
# What was measured:
# Mus musculus [1] = assay: Antiinflammatory activity in Swiss albino mouse assessed as inhibition of carrageenan-induced paw edema at 100 mg/kg, po administered 60 mins before carrageenan challenge measured after 90 mins; type: functional
# Procedure, shortened: (§1)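 Mice fasted overnight, gavaged with suspension in 0.5% carboxymethyl cellulose or vehicle. 60 min later, 0.5 mg/25 µL carrageenan in 154 mM saline injected subplantar into right hind paw, saline into left. Right-minus-left footpad thickness by dial gauge every 90 min over 6 h; % inhibition versus control, mean ± SEM, two-tailed t-test. Indometacin reference.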
# Mus musculus [2] = assay: Toxicity in Swiss albino mouse assessed as gastric ulceration at 100 mg/kg, po; type: organism-based, Stomach; parameters: dose 100 mg/kg, route oral; conditions: in vivo
# Procedure, shortened: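 Mice fasted the day before (water allowed), given 100 mg/kg orally by gavage as suspension in 0.5% carboxymethyl cellulose; vehicle controls. Carrageenan paw oedema followed over 6 h. Immediately after last paw measurement, animals sacrificed under ether anaesthesia, stomachs removed and examined under dissecting microscope; stomach with one or more ulcers scored positive; expressed as ulcerated/total (n=6 per group).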
# Mus musculus [3] = assay: Antiinflammatory activity in Swiss albino mouse assessed as inhibition of carrageenan-induced paw edema at 100 mg/kg, po administered 60 mins before carrageenan challenge measured after 180 mins; type: functional; procedure, shortened: as §1
# Mus musculus [4] = assay: Analgesic activity in Swiss albino mouse assessed as p-benzoquinone-induced writhing at 100 mg/kg, po administered 60 mins before benzoquinone challenge; type: functional
# Procedure, shortened: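 Mice fasted overnight with water allowed, dosed by gavage with suspension in 0.5% carboxymethyl cellulose; vehicle controls. 60 min later, i.p. 0.1 mL/10 g of 2.5% (v/v) p-benzoquinone in distilled water. Writhes counted individually for 15 min starting 5 min post-injection; % change from vehicle writhing controls, mean ± SEM, two-tailed t-test. Aspirin reference.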
# Mus musculus [5] = assay: Antiinflammatory activity in Swiss albino mouse assessed as inhibition of carrageenan-induced paw edema at 100 mg/kg, po administered 60 mins before carrageenan challenge measured after 360 mins; type: functional; procedure, shortened: as §1
# Mus musculus [6] = assay: Antiinflammatory activity in Swiss albino mouse assessed as inhibition of carrageenan-induced paw edema at 100 mg/kg, po administered 60 mins before carrageenan challenge measured after 270 mins; type: functional; procedure, shortened: as §1
SMILES,inhibition in vivo at 100 mg/kg (Mus musculus [1]),Activity (Mus musculus [2]),inhibition in vivo at 100 mg/kg (Mus musculus [3]),inhibition in vivo at 100 mg/kg (Mus musculus [4]),inhibition in vivo at 100 mg/kg (Mus musculus [5]),inhibition in vivo at 100 mg/kg (Mus musculus [6])
CC(=O)c1sc2nc(S[C@@H]3O[C@H](CO)[C@@H](O)[C@@H]3O)n(N)c(=O)c2c1C,28.5%,Non-toxic,29.8%,48.8%,35.6%,28.6%
CC(=O)c1sc2[nH]c(=S)n(N)c(=O)c2c1C,6.1%,Non-toxic,7.8%,35.7%,8.5%,8.3%
CCOC(=O)c1sc2c(c1C)C(=O)N(N)C(S[C@@H]1O[C@H](CO)[C@@H](O)[C@H](O)[C@H]1O)N2 (stereo partly drawn),29.7%,,31.2%,51%,34.4%,33.9%
CCOC(=O)c1sc2nc(S[C@@H]3O[C@H](CO)[C@H](O)[C@H](O)[C@H]3O)n(N)c(=O)c2c1C,,Non-toxic,,,,
CC(=O)c1sc2c(c1C)C(=O)N(N)C(S[C@@H]1O[C@H](CO)[C@H](O)[C@H](O)[C@H]1O)N2 (stereo partly drawn),14.4%,,16.6%,35.7%,20.7%,17.5%
CC(=O)OC[C@H]1O[C@@H](Sc2nc3sc(C(C)=O)c(C)c3c(=O)n2N)[C@@H](OC(C)=O)[C@@H]1OC(C)=O,28.5%,Non-toxic,29.8%,48.8%,35.6%,28.6%
CCOC(=O)c1sc2nc(S[C@@H]3O[C@H](COC(C)=O)[C@@H](OC(C)=O)[C@H](OC(C)=O)[C@H]3OC(C)=O)n(N)c(=O)c2c1C,13.2%,,14.7%,37.9%,22.3%,20.3%
CC(=O)OC[C@H]1O[C@@H](Sc2nc3sc(C(C)=O)c(C)c3c(=O)n2N)[C@H](OC(C)=O)[C@@H](OC(C)=O)[C@@H]1OC(C)=O,25.7%,Non-toxic,23.9%,45.4%,34.2%,29.9%
CC(=O)OC[C@H]1O[C@@H](Sc2nc3sc(C(C)=O)c(C)c3c(=O)n2N)[C@H](OC(C)=O)[C@@H](OC(C)=O)[C@H]1OC(C)=O,14.9%,,7.8%,13.8%,13.1%,10.5%
CCOC(=O)c1sc2nc(S[C@@H]3O[C@H](CO)[C@@H](O)[C@@H]3O)n(N)c(=O)c2c1C,32.1%,Non-toxic,35.6%,53.3%,38.9%,35.9%
CCOC(=O)c1sc2nc(S[C@@H]3O[C@H](COC(C)=O)[C@@H](OC(C)=O)[C@@H]3OC(C)=O)n(N)c(=O)c2c1C,32.1%,Non-toxic,35.6%,53.3%,38.9%,35.9%
CCOC(=O)c1sc2[nH]c(=S)n(N)c(=O)c2c1C,1.2%,Non-toxic,6.1%,23.9%,8.5%,8.3%
CC(=O)Oc1ccccc1C(=O)O [ASPIRIN],,,,51.9%,,
COc1ccc2c(c1)c(CC(=O)O)c(C)n2C(=O)c1ccc(Cl)cc1 [INDOMETHACIN],29.5%,,30.6%,,42.7%,41.9%
